This is one part of a sample in which hits are shown more often than they occur.
UPR XBP1 act – adaptive UPR (XBP1) activation; AID 463104; actives 0.33% (n = 330,000); activation, % at 20 µM; CHO-XBP1 luciferase reporter, IRE1-XBP1 UPR activation, luminescence; percent of tunicamycin response, DMSO as zero;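 active = versus positive control, 20 µM dose yields 30% or more activation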
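Material – CHO cell line with stable XBP1 luciferase reporter · Buffer or medium – F12 plus 10% FBS · Compound – single point, 20 µM final compound, 1% DMSO · Schedule – 16-18 h cell attachment at 37 °C, then 6 h compound exposure · Signal – Steady-Glo luminescence read · Benchmarks – high control tunicamycin 10 µg/mL final, low control DMSO vehicle only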
CHOP inh – inhibitors of CHOP induction in ER stress response; CHO-K1 CHOP-promoter luciferase, tunicamycin-induced, 15-18 h; actives 3.8% (n = 220,000); AID 2732; inhibition, % at 10 µM;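 active = compounds that reduced the stress-induced luciferase reporter signal by more than about 70% of percent inhibition, limit read from the data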
UPR CHOP act – activators of apoptotic arm of unfolded protein response (CHOP) | AID 449763 | activation, % at 10 µM | actives 0.34% (n = 330,000) | CHO-CHOP luciferase reporter, UPR activation, luminescence; percent of tunicamycin response over DMSO baseline;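 active = at 10 µM dose, activation of 40% or more, normalized to positive control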
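System: CHO-CHOP luciferase reporter cell line; amount: 500 cells/well; buffer or medium: F12 medium containing 10% fetal bovine serum; incubation: 6 h compound exposure at 37 °C after overnight seeding; measured by: luciferase luminescence after 10 min with Steady-Glo reagent; evaluation: % reporter activation, DMSO baseline versus tunicamycin full activation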
Dynein transport – blocks dynein driven cargo transport along microtubules | 3617.4 mouse cells, GR-EGFP nuclear translocation imaging; test concentration mostly 20 µM; stimulated with dexamethasone, 1 µM; active compounds read low | actives 0.47% (n = 220,000) | z-score, hits read low | AID 1381;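 active = plate z-score of nuclear minus cytoplasmic receptor signal below a set negative limit, without overly bright fluorescence or cell loss, cut at about -3.5 in these data, passing the limit was not always enough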;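 note: z-score of nuclear minus cytoplasmic ring GR-EGFP intensity difference per well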
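Medium: Induction medium lacking tetracycline, stripped serum | Probe or stimulus: 1.0 µM final dexamethasone stimulus | Schedule: 48 h induction, then 1 h compound, then 30 min agonist, 37 °C | Signal: Automated 10x imaging of fixed Hoechst-stained cells | Evaluation: Per-cell GR-EGFP intensity, nucleus versus surrounding cytoplasmic ring, well-averaged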
T cruzi inh – blocks replication of Trypanosoma cruzi | T. cruzi beta-gal in NIH3T3, luminescence, 90 h | inhibition, % (concentration not given with the values) | actives 1.4% (n = 300,000) | AID 1885;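 active = mean inhibition across valid replicates above about 55%, limit read from the data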;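 note: signal also drops with host cell toxicity which is not excluded here; higher percent means less beta-gal luminescence so fewer parasites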
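Test system: β-gal T. cruzi (Tulahuen C4) inside NIH/3T3 cells / Quantity: 5,000 cells/well / Measured by: luminescence from GalScreen with 0.05% NP40, read after 60 min / Medium: DMEM plus 2% FBS / Measure: parasite load inhibition, % / Reagent: Tulahuen C4 trypomastigotes, 5000/well / Schedule: co-culture of at least 90 h after 3 h attachment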
L major viab – Leishmania major promastigote growth inhibition; Leishmania major promastigotes, resazurin fluorescence viability; inhibition, % at 10 µM; actives 9% (n = 200,000); in the data active = inhibition above about 50%;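 note: promastigotes grown with compound for 44 hours at 28 °C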
A number is an active result.

Screening COc1cccc(OCC(=O)N2CCN(C)CC2)c1 returned UPR XBP1 act inactive, CHOP inh inactive, UPR CHOP act inactive, Dynein transport inactive, T cruzi inh inactive and L major viab inactive.
COC(=O)C(O)(c1ccc(N(C)C)cc1)C(F)(F)F (centres undefined) was read as UPR XBP1 act inactive, CHOP inh inactive, UPR CHOP act inactive, Dynein transport inactive, T cruzi inh inactive and L major viab inactive.
For C[C@H](NC(=O)N1C[C@H]2C[C@@H](C1)c1cccc(=O)n1C2)C(=O)Nc1ccccc1F the results were UPR XBP1 act inactive, UPR CHOP act inactive and T cruzi inh inactive.
Screening CCn1c(O)c(C=NCc2cccs2)c(=O)[nH]c1=O returned UPR XBP1 act inactive, CHOP inh inactive, UPR CHOP act inactive, Dynein transport inactive, T cruzi inh inactive and L major viab inactive.
COc1ccc(OCC(=O)N2CCN(CC3CC4C=CC3C4)CC2)cc1 (centres undefined) was read as UPR XBP1 act inactive, CHOP inh inactive, UPR CHOP act inactive, Dynein transport inactive, T cruzi inh inactive and L major viab 87.
CN1CCN(C(=O)Cc2ccccc2)CC1 was read as UPR XBP1 act inactive, CHOP inh inactive, UPR CHOP act inactive, Dynein transport inactive and T cruzi inh inactive.
CCOC(=O)C(O)(c1ccc(N(C)C(=O)c2ccc(Cl)c(Cl)c2)cc1)C(F)(F)F (centres undefined) was read as UPR XBP1 act inactive, CHOP inh inactive, UPR CHOP act inactive, Dynein transport inactive, T cruzi inh inactive and L major viab 97.
`Nc1c2c(nc3sc4c(c13)CCCC4)CCCCC2` gave UPR XBP1 act inactive, CHOP inh inactive, UPR CHOP act inactive, Dynein transport inactive, T cruzi inh inactive and L major viab 77.
OCCOCC#CCN1CCOCC1 was read as UPR XBP1 act inactive, CHOP inh inactive, UPR CHOP act inactive, Dynein transport inactive, T cruzi inh inactive and L major viab inactive.
COC(=O)C(O)(c1ccc(N(C)C(=O)c2ccc(Cl)c(Cl)c2)cc1)C(F)(F)F (centres undefined) was read as UPR XBP1 act inactive, CHOP inh inactive, UPR CHOP act inactive, Dynein transport inactive, T cruzi inh inactive and L major viab 64.
CCOC(=O)N(C)c1ccc(C(O)(C(=O)OC)C(F)(F)F)cc1 (centres undefined) was read as UPR XBP1 act inactive, CHOP inh inactive, UPR CHOP act inactive, Dynein transport inactive, T cruzi inh inactive and L major viab 93.
Screening CCC(=NCCN1CCOCC1)c1c(O)n(C2CCCCC2)c(=O)[nH]c1=O returned UPR XBP1 act inactive, CHOP inh inactive, UPR CHOP act inactive, Dynein transport inactive and T cruzi inh inactive.
O=C(Cc1ccccc1)N1CCN(CC2CC=CCC2)CC1 (centres undefined) was read as UPR XBP1 act inactive, CHOP inh inactive, UPR CHOP act inactive, Dynein transport inactive, T cruzi inh inactive and L major viab 81.
For O=C(Cc1ccccc1)N1CCN(CC2CC3C=CC2C3)CC1 (centres undefined) the results were UPR XBP1 act inactive, CHOP inh inactive, UPR CHOP act inactive, Dynein transport inactive, T cruzi inh inactive and L major viab 67.
Screening Nc1c2c(nc3sc4c(c13)CCCC4)CCCC2 returned UPR XBP1 act inactive, CHOP inh inactive, UPR CHOP act inactive, Dynein transport inactive, T cruzi inh inactive and L major viab 92.
For CCOC(=O)C(O)(c1ccc(NC(=O)c2ccc(Cl)c(Cl)c2)cc1)C(F)(F)F (centres undefined) the results were UPR XBP1 act inactive, CHOP inh inactive, UPR CHOP act inactive, Dynein transport inactive and T cruzi inh inactive.
CC(C)OP(=O)(Oc1ccc(C(O)C(Cl)(Cl)Cl)cc1)OC(C)C (centres undefined) was read as UPR XBP1 act inactive, CHOP inh inactive, UPR CHOP act inactive, Dynein transport inactive and T cruzi inh inactive.
